Common to all, as to format: functional
Assay [1] has as its system Mythimna separata. Put plainly: (§1) Larvicidal activity against Mythimna separata (Oriental armyworm) in compound treated corn leaves at […] at 25 +/- 1 degC measured after 4 days.
For assay [2], the system named is Mythimna separata. In words: Larvicidal activity against Mythimna separata (Oriental armyworm) in compound treated corn leaves at 50 mg/L at 25 +/- 1 degC measured after 4 days. In short, it runs like this:
(§2)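 Foliar-application assay on laboratory-reared Oriental armyworm (Mythimna (Pseudaletia) separata), run at 25 ± 1 °C. Larvae were scored dead or alive, and mortality was corrected by Abbott's formula on a 0–100% scale, where 0 = no activity and 100 = total kill. Bioassays were repeated as statistics required.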

The subject of assay [3] is Mythimna separata. In words: Larvicidal activity against Mythimna separata (Oriental armyworm) in compound treated corn leaves at 10 mg/L at 25 +/- 1 degC measured after 4 days.
Assay [4] concerns Mythimna separata. Described as §1. The source holds these as a separate data set.
Assay [5] deals with Mythimna separata. In words: Larvicidal activity against Mythimna separata (Oriental armyworm) in compound treated corn leaves at 5 mg/L at 25 +/- 1 degC measured after 4 days.
Assay [6] deals with Mythimna separata. Put plainly: Larvicidal activity against Mythimna separata (Oriental armyworm ) in compound treated corn leaves at 0.5 mg/L at 25 +/- 1 degC measured after 4 days. In short, it runs like this:
as §2

Assay [7] has as its system Mythimna separata. In words: Larvicidal activity against Mythimna separata (Oriental armyworm) in compound treated corn leaves at 1 mg/L at 25 +/- 1 degC measured after 4 days. In short, it runs like this: as §2
Assay [8] concerns Mythimna separata. Put plainly: Larvicidal activity against Mythimna separata (Oriental armyworm) in compound treated corn leaves at 25 mg/L at 25 +/- 1 degC measured after 4 days.
Assay [9] relates to Mythimna separata. Put plainly: Larvicidal activity against Mythimna separata (Oriental armyworm) in compound treated corn leaves at 100 mg/L at 25 +/- 1 degC measured after 4 days.

For `Cc1cccc(OC(=O)N(C)SN(C(=O)NC(=O)c2c(F)cccc2F)c2ccc(C(F)(F)F)cc2)c1` [Penfluron-S-MTMC], the Activity amounted to 100% in assay [1]; 100% in [2]; 100% in [3]; 15% in [4]; 100% in [5]; 95% in [6]. Also, the Activity in assay [7] and in assay [8] was 100% throughout.
On to `O=C(NC(=O)c1c(F)cccc1F)Nc1ccc(Cl)cc1` [DIFLUBENZURON], for which the Activity in [1] was 100%; in [2], 100%; in assay [9], 0%; in assay [3] it was 100%; in assay [4], 45%; in [5], 100%. Further, the Activity in assay [6], in assay [7] and in assay [8] was 100% each time.
With `CNC(=O)ON=C(C)SC` [METHOMYL], the Activity in assay [1] is on record as 0%; in [9], 100%; in assay [3], 100%; in assay [5] it was 62%.
Take `O=C(NC(=O)c1ccccc1Cl)Nc1ccc(OC(F)(F)F)cc1` [TRIFLUMURON]: the Activity is 100% in assay [1]; 100% in assay [2]; 0% in assay [9]; 100% in [3]; 20% in [4]; 100% in [5]. The Activity in assay [6] is on record as 40%; in assay [7] it was 95%; in assay [8], 100%.
